Format in all cases: ADME
What all share (settings): microsomes

A short description of data set [1]: Compound was evaluated for the apparent kinetic constant (Km) for the microsomal oxidation (hydroxamic acid metabolite).
Data set [2] in a line: Compound was evaluated for the apparent kinetic constant (Km) for the microsomal oxidation (omega-1 hydroxy metabolite).
Data set [3] in a line: Compound was evaluated for the kinetic constant (Vmax) for the microsomal oxidation (hydroxamic acid metabolite); Values are pmol(1/mg of microsomal protein)min. More on the design: unit: pmol/min/mg protein.
The nature of data set [4]: Selectivity ratio of Vmax and Km for microsomal oxidation (hydroxamic acid metabolite). Summed up:
(§1)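 V/K computed as Vmax/Km, an apparent first-order rate constant […], from Wilkinson-fitted kinetic constants of 10-min, 37 °C liver microsomal incubations with NADPH-generating system and paraoxon; metabolites quantified by TLC and dual-label (¹⁴C/³H) radiochemical assay.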

Data set [5] in a line: Selectivity ratio of Vmax and Km for microsomal oxidation (omega-1 hydroxy metabolite). Summed up: as §1
A short description of data set [6]: Compound was evaluated for the kinetic constant (Vmax) for the microsomal oxidation (omega-1 hydroxy metabolite); Values are pmol(1/mg of microsomal protein)min.
The nature of data set [7]: Compound was evaluated for the apparent kinetic constant (Km) for the microsomal oxidation (glycolamide metabolite).
Data set [8] is described as follows: Compound was evaluated for the kinetic constant (Vmax) for the microsomal oxidation (glycolamide metabolite); Values are pmol(1/mg of microsomal protein)min.
Data set [9] in a line: Selectivity ratio of Vmax and Km for microsomal oxidation (glycolamide metabolite). The procedure, abridged: as §1
Data set [10] can be described thus: Compound was evaluated for the kinetic constant (Vmax) for the microsomal oxidation (hydroxamic acid metabolite).
A short description of data set [11]: Compound was evaluated for the apparent kinetic constant (Km) for the microsomal oxidation (4'-hydroxy metabolite).
A short description of data set [12]: Compound was evaluated for the kinetic constant (Vmax) for the microsomal oxidation (4'-hydroxy metabolite); Values are pmol(1/mg of microsomal protein)min.
Data set [13] is described as follows: Selectivity ratio of Vmax and Km for microsomal oxidation (4'-hydroxy metabolite). Summed up: as §1
The nature of data set [14]: Compound was evaluated for the apparent kinetic constant (Km) for the microsomal oxidation (hydroxymethyl metabolite).
Data set [15] in a line: Compound was evaluated for the kinetic constant (Vmax) for the microsomal oxidation (hydroxymethyl metabolite); Values are pmol(1/mg of microsomal protein)min.
Data set [16] in a line: Selectivity ratio of Vmax and Km for microsomal oxidation. The procedure, abridged: as §1

As a reminder, the Km is the concentration of substrate that gives half-maximal velocity.

Take `CCCCOc1ccc(/C=C/c2ccc(NC(C)=O)cc2)cc1`: the Km worked out at 1200 µM in data set [1] and 1100 µM in [2]. Moreover, the Vmax worked out at 330 in data set [3] and 530 in [6]. The Ratio in data set [4] turned out to be 0.28; in [5], 0.48.
In the case of `CC(=O)Nc1ccc(/C=C/c2ccc(Cl)cc2)cc1`, the Km in data set [7] turned out to be 3500 µM; in data set [1] it was 3300 µM. Besides, the Vmax is reported as 17 in data set [8] and 98 in [3]. Moreover, the values for the Ratio in [9] and in data set [4] were 0.005 and 0.03, respectively.
As to `CC(=O)Nc1ccc(/C=C/c2ccc(C)cc2)cc1`, the Km in [1] was 60 µM. In data set [10], the Vmax worked out at 243. In data set [4], the Ratio was 4.05.
In the case of `CC(=O)Nc1ccc(/C=C/c2ccccc2)cc1`, the figures for the Michaelis constant (Km) in data set [11] and in [1] were 500 µM and 2800 µM, respectively. Moreover, the Vmax is on record as 467 in data set [12] and 2767 in [3]. Further, the Ratio in [13] stood at 0.93; in data set [4], 0.99.
Take `CC(=O)Nc1ccc(/C=C/c2ccc(F)cc2)cc1`: the Michaelis constant (Km) turned out to be 3300 µM in [7] and 2900 µM in data set [1]. For the same compound, the Vmax in data set [8] is 27; in data set [3] it was 88. Further, the Ratio turned out to be 0.008 in data set [9] and 0.03 in [4].
In the case of `CC(=O)Nc1ccc(/C=C/c2ccc(C(C)(C)C)cc2)cc1`, the Km in data set [14] was 90 µM. In data set [15], the Vmax amounted to 1129. The Ratio in [16] was determined as 12.54.
Take `CC(=O)Nc1ccc(/C=C/c2ccc(C#N)cc2)cc1`: the Km in [1] came to 310 µM. The Vmax in [3] was 677. In [16], the Ratio is on record as 2.18.
Regarding `CC(=O)Nc1ccc(/C=C/c2ccc(Br)cc2)cc1`, in data set [1], the Km is 1900 µM. Further, the Vmax in data set [3] came to 457. Further, in data set [16], the Ratio came out at 0.24.
